The source made the active and inactive calls. No cut-off for these calls is given here.
Tests used:
[1] = target: T1, Estrogen receptor (Homo sapiens, UniProt P03372)
T1 sequence (P03372 whole entry): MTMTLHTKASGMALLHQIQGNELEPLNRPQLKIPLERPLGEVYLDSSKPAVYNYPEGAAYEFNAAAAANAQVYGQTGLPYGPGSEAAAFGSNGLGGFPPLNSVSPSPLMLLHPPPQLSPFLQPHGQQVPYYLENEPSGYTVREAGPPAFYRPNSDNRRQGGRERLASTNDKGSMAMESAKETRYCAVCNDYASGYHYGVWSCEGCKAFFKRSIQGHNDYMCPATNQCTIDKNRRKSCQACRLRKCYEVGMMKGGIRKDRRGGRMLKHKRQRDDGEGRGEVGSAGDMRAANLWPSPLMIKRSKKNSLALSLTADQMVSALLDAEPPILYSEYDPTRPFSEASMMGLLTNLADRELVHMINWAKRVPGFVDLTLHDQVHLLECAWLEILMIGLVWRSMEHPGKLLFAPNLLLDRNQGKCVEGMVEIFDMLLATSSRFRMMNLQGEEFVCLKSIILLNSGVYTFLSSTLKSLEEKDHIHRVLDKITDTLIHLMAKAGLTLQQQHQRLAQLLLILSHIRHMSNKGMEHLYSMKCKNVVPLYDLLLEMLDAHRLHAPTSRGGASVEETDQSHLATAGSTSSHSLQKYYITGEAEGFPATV

[2] = target: Estrogen receptor beta (Homo sapiens, UniProt Q92731)
Chain of Estrogen receptor beta (Q92731 whole entry): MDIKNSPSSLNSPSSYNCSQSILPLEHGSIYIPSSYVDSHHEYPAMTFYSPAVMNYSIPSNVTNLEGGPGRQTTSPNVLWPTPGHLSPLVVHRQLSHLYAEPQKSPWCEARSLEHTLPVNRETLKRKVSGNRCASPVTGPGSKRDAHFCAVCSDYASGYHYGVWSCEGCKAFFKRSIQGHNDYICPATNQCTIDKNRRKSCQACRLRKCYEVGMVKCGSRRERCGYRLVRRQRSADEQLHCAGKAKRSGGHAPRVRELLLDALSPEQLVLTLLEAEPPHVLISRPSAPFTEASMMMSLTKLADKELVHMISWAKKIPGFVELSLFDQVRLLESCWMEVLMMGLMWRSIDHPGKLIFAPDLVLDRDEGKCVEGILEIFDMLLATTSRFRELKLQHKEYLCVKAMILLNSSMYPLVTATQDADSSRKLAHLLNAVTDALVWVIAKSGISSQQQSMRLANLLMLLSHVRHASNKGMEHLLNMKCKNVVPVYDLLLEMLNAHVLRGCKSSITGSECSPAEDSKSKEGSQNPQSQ

[3] = Retention time of the compound in human whole blood by HPLC analysis; format: ADME, tissue-based
Summary of the method: (§1)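 Compound incubated 0 to 6 h in human whole blood at 37 °C; proteins precipitated 1:2 (v/v); supernatant analysed by reversed-phase C18 HPLC at 254 nm, water/MeCN gradient with 0.1% TFA, 3.0 mL/min at 50 °C.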

[4] = Drug metabolism in human whole blood assessed as nitric oxide release measured after 6 hrs by HPLC analysis; format: ADME, tissue-based
Summary of the method: as §1

[5] = Drug metabolism in human whole blood assessed as 5d formation measured after 6 hrs by HPLC analysis; format: ADME, tissue-based
Summary of the method: as §1

[6] = Drug metabolism in pH 7.5 PBS assessed as nitric oxide release at 50 uM measured after 90 mins in presence of K3[Fe(CN)6] by 2,3-diaminonaphthalene-based fluorescence assay
Summary of the method: (§2)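 Compound incubated 90 min at 37 °C in PBS pH 7.5 alone, with human plasma, with 50 μM K3[Fe(CN)6], or with 5 mM L-cysteine. Nitrite reacted with 2,3-diaminonaphthalene under acid to give fluorescent naphthotriazole; HgCl2 added to release S-nitrosothiol-bound NO. Release given as % of 1 mol NO/mol compound; 3−4 experiments in duplicate (n = 6−8), mean ± SEM.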

[7] = Drug metabolism in pH 7.5 PBS assessed as free nitrite level at 50 uM measured after 90 mins in presence of L-cysteine by 2,3-diaminonaphthalene-based fluorescence assay
Summary of the method: as §2

[8] = Drug metabolism in pH 7.5 PBS assessed as nitric oxide release at 50 uM measured after 90 mins in presence of L-cysteine by 2,3-diaminonaphthalene-based fluorescence assay
Summary of the method: as §2

[9] = Drug metabolism in pH 7.5 PBS assessed as S-nitroso-thiol level at 50 uM measured after 90 mins in presence of L-cysteine by 2,3-diaminonaphthalene-based fluorescence assay
Summary of the method: as §2

[10] = tested on: MCF7; test: Antiproliferative activity against human MCF7 cells assessed as cell viability at 50 uM measured after 24 hrs by celltiter-blue assay relative to control; format: functional; details: MCF7, 24 h, read-out: Activity
Summary of the method: (§3)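 Breast adenocarcinoma lines: MCF-7 grown in Leibovitz's L-15 with 10% FCS and 1% pen/strep without CO2; MDA-MB-231 grown in DMEM with 10% FCS and 1% pen/strep at 5% CO2; both at 37 °C. Viability measured after 24 h treatment at 50 μM vs DMSO. Three independent experiments (n = 9); mean ± SEM, ANOVA/Bonferroni.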

[11] = tested on: MDA-MB-231; test: Antiproliferative activity against human MDA-MB-231 cells assessed as cell viability at 50 uM measured after 24 hrs by celltiter-blue assay relative to control; format: functional; details: MDA-MB-231, 24 h, read-out: Activity
Summary of the method: as §3

[12] = tested on: A2058; test: Antiproliferative activity against human A2058 cells assessed as cell viability at 50 uM measured after 24 hrs by celltiter-blue assay relative to control; format: functional; details: A2058, 24 h, read-out: Activity
Summary of the method: (§4)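 Human melanoma cells seeded at 8.5 × 10^4 cells/well in 96-well plates and treated 24 h with test compound (up to 50 μM) against a DMSO control; viability read as in the group's earlier method. Three to five independent experiments (n = 9−15); mean ± SEM, ANOVA with Bonferroni post hoc test vs DMSO.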

[13] = tested on: MEL-JUSO; test: Antiproliferative activity against human MelJuSo cells assessed as cell viability at 50 uM measured after 24 hrs by celltiter-blue assay relative to control; format: functional; details: read-out: Activity
Summary of the method: as §4

[14] = tested on: A2058; test: Antiproliferative activity against human A2058 cells assessed as reduction in number of proliferating cells at 50 uM measured after 48 hrs by cell counting analysis; format: functional, cell-based
Summary of the method: (§5)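 A2058 cells plated at 0.5 × 10^6 (24 h) or 0.35 × 10^6 (48 h) per well, Mel-Juso at 0.6 × 10^6 or 0.45 × 10^6. After 24 h cells were treated with 0−50 μM, DMSO as control, then counted electronically after 24 or 48 h. Three independent experiments; mean ± SEM, ANOVA/Bonferroni vs DMSO.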

[15] = tested on: MEL-JUSO; test: Antiproliferative activity against human MelJuSo cells assessed as reduction in number of proliferating cells at 50 uM measured after 48 hrs by cell counting analysis; format: functional, cell-based
Summary of the method: as §5

[16] = (§6) Cytotoxicity against HUVEC assessed as cell viability at 50 uM measured after 24 hrs by celltiter-blue assay; format: cell-based; details: human, HUVEC cells; read-out: Activity
Summary of the method: (§7)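 HUVEC grown in endothelial cell growth medium at 37 °C, seeded at 7 × 10^4 cells/well in 96-well plates, treated 24 h with test compound up to 50 μM, DMSO as control; viability read as in the group's earlier method.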

[17] = Effect on ER/PI3K pathway in HUVEC assessed as upregulation of COX2 expression up to 20 uM measured after 24 hrs by Western blot analysis; format: ADME, cell-based; details: human
Summary of the method: (§8)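 HUVEC treated 24 h with test compounds at various concentrations, with tamoxifen or 17β-estradiol as references, vs DMSO; COX-2 protein detected by Western blotting. Four independent experiments.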

[18] = Drug metabolism in pH 7.5 PBS assessed as nitric oxide release at 50 uM measured after 90 mins in presence of […] by 2,3-diaminonaphthalene-based fluorescence assay
[19] = tested on: A2058; test: Antiproliferative activity against human A2058 cells assessed as reduction in cell viability measured after 24 hrs by celltiter-blue assay; format: functional, cell-based; details: A2058, 24 h
Summary of the method: as §4

[20] = tested on: MEL-JUSO; test: Antiproliferative activity against human MelJuSo cells assessed as reduction in cell viability measured after 24 hrs by celltiter-blue assay; format: functional, cell-based
Summary of the method: as §4

[21] = Stability of the compound in human whole blood measured after 6 hrs by HPLC analysis; format: ADME, tissue-based
Summary of the method: as §1

[22] = tested on: MCF7; test: Antiproliferative activity against human MCF7 cells assessed as reduction in number of proliferating cells measured after 48 hrs by cell counting analysis; format: functional, cell-based
Summary of the method: (§9)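 MCF-7 (L-15 with 10% FCS, no CO2) and MDA-MB-231 (DMEM with 10% FCS, 5% CO2) treated 48 h with test compound over a concentration range, DMSO as control; proliferating cells counted. Four independent experiments (n = 8); mean ± SEM, ANOVA with Bonferroni post hoc test vs DMSO.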

[23] = tested on: MDA-MB-231; test: Antiproliferative activity against human MDA-MB-231 cells assessed as reduction in number of proliferating cells measured after 48 hrs by cell counting analysis; format: functional, cell-based
Summary of the method: as §9

[24] = tested on: A2058; test: Antiproliferative activity against human A2058 cells assessed as reduction in number of proliferating cells at 25 uM measured after 48 hrs by cell counting analysis; format: functional, cell-based
Summary of the method: as §5

[25] = tested on: MEL-JUSO; test: Antiproliferative activity against human MelJuSo cells assessed as reduction in number of proliferating cells at 25 uM measured after 48 hrs by cell counting analysis; format: functional, cell-based
Summary of the method: as §5

[26] = tested on: HUVEC; test: as §6; format: cell-based; details: human, huvec, 24 h, 50 µM; BLD = below limit of detection
Summary of the method: as §7

[27] = tested on: HUVEC; test: Cytotoxicity against HUVEC assessed as reduction in cell viability measured after 24 hrs by celltiter-blue assay; format: cell-based; details: Homo sapiens
Summary of the method: as §7

[28] = Effect on ER/PI3K pathway in HUVEC assessed as upregulation of COX2 expression measured after 24 hrs by Western blot analysis; format: ADME, cell-based; details: human
Summary of the method: as §8

[29] = Effect on ER/PI3K pathway in HUVEC assessed as change COX2 expression up to 1 uM measured after 24 hrs by Western blot analysis; format: ADME, cell-based; details: human
Summary of the method: as §8

CS(=O)(=O)c1ccc(C(CCCCO[N+](=O)[O-])=C(c2ccc(F)cc2)c2ccc(F)cc2)cc1
IC50 [1]: > 5 µM | IC50 [2]: 0.2 µM | Retention_time [3]: 16.4 min | Drug metabolism [4]: Metabolite_Detected | Drug metabolism [5]: Metabolite_Detected | Drug metabolism [6]: 2.5% | Drug metabolism [7]: 0.4% | Drug metabolism [8]: 3.8% | Drug metabolism [9]: 3.4% | viability at 50 µM [10]: 82.8% | viability at 50 µM [11]: 91.3% | viability at 50 µM [12]: 106% | viability at 50 µM [13]: 101% | Activity [14]: inactive | Activity [15]: inactive | viability at 24 h, 50 µM [16]: 91.1% | Activity [17]: Not Active

CS(=O)(=O)c1ccc(C(CCCCO[N+](=O)[O-])=C(c2ccccc2)c2ccccc2)cc1
IC50 [1]: > 5 µM | IC50 [2]: 1.3 µM | Drug metabolism [18]: 0.1% | Drug metabolism [6]: 1.1% | Drug metabolism [7]: 0.9% | Drug metabolism [8]: 0.5% | Drug metabolism [9]: 0.4% | viability at 50 µM [12]: 120% | viability at 50 µM [13]: 87.1%

CC(=O)Oc1ccccc1C(=O)Oc1ccc(CO[N+](=O)[O-])cc1
Drug metabolism [6]: 0.2% | Drug metabolism [7]: 0.8% | Drug metabolism [8]: 4.4% | Drug metabolism [9]: 3.6%

CS(=O)(=O)c1ccc(C(CCCCO)=C(c2ccccc2)c2ccccc2)cc1
IC50 [1]: > 5 µM | IC50 [2]: 1.4 µM | viability at 50 µM [12]: 106% | viability at 50 µM [13]: 68.6%

O=S(=O)(NO)c1ccccc1
Drug metabolism [18]: 33.5% | Drug metabolism [6]: 48.3% | Drug metabolism [7]: 0.3% | Drug metabolism [8]: 3.6% | Drug metabolism [9]: 3.3%

CS(=O)(=O)c1ccc(C(CCCO[N+](=O)[O-])=C(c2ccccc2)c2ccccc2)cc1
IC50 [1]: > 5 µM | IC50 [2]: 2.7 µM | Drug metabolism [6]: 1.5% | Drug metabolism [7]: 0.7% | Drug metabolism [8]: 2% | Drug metabolism [9]: 1.3% | viability at 50 µM [12]: 117% | viability at 50 µM [13]: 96.5%

CS(=O)(=O)c1ccc(C(CCCO)=C(c2ccc(F)cc2)c2ccc(F)cc2)cc1
IC50 [1]: > 5 µM | IC50 [2]: 3 µM | viability at 50 µM [12]: 47.6% | viability at 50 µM [13]: 31.4% | EC50 [19]: 27.5 µM | EC50 [20]: 36.3 µM

CS(=O)(=O)c1ccc(C(CCCCO)=C(c2ccc(F)cc2)c2ccc(F)cc2)cc1
IC50 [1]: > 5 µM | IC50 [2]: 0.18 µM | Stability [21]: Stable | Retention_time [3]: 14.5 min | viability at 50 µM [10]: 72.2% | viability at 50 µM [11]: 86.4% | Activity [22]: Dose-dependent effect | Activity [23]: Dose-dependent effect | viability at 50 µM [12]: 17% | viability at 50 µM [13]: 20.5% | EC50 [19]: 39.9 µM | EC50 [20]: 34.9 µM | Activity [24]: Active | Activity [25]: Active | Activity [26]: Bld | EC50 [27]: 19.6 µM | Activity [28]: Dose-dependent effect

CC/C(=C(\c1ccccc1)c1ccc(OCCN(C)C)cc1)c1ccccc1 [TAMOXIFEN]
viability at 50 µM [12]: 1.8% | viability at 50 µM [13]: 1% | EC50 [19]: 12.5 µM | EC50 [20]: 14.6 µM | Activity [29]: Active

CS(=O)(=O)c1ccc(C(CCCO)=C(c2ccccc2)c2ccccc2)cc1
IC50 [1]: > 5 µM | IC50 [2]: 1.5 µM | viability at 50 µM [12]: 63% | viability at 50 µM [13]: 52.7%

CCCCC(=C(c1ccc(F)cc1)c1ccc(F)cc1)c1ccc(S(C)(=O)=O)cc1
viability at 50 µM [12]: 117% | viability at 50 µM [13]: 75.4%

CS(=O)(=O)c1ccc(C(CCCO[N+](=O)[O-])=C(c2ccc(F)cc2)c2ccc(F)cc2)cc1
IC50 [1]: > 5 µM | IC50 [2]: > 5 µM | Drug metabolism [18]: 2.2% | Drug metabolism [6]: 0.1% | Drug metabolism [7]: 0.1% | Drug metabolism [8]: 2% | Drug metabolism [9]: 1.9% | viability at 50 µM [12]: 107% | viability at 50 µM [13]: 91.5%

Reference: ChEMBL document CHEMBL4359812, “Nitric Oxide-Releasing Selective Estrogen Receptor Modulators: A Bifunctional Approach to Improve the Therapeutic Index” (J Med Chem, 2019)
